Experimental data: ChEMBL document CHEMBL3763097, “Synthesis and biological evaluation of 5,10-dihydro-11H-dibenzo[b,e][1,4]diazepin-11-one structural derivatives as anti-cancer and apoptosis inducing agents” (Eur J Med Chem, 2016)
Activity calls are given as the source filed them. No cut-off for these calls is given here.

Tests used:
A549 [1] = assay: Induction of apoptosis in human A549 cells assessed as condensation of nuclei at 0.5 to 2 uM after 48 hrs by Hoechst […] staining based fluorescence microscopy; type: functional, cell-based
In short: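 Cells at 25×10^4 per well were allowed to adhere 24 h, then treated with 0.5, 1 and 2 µM compound for 48 h at 37 °C. After a PBS wash they were stained with Hoechst […] (5 µg/mL) for 30 min at room temperature and washed twice. Nuclear morphology was viewed by fluorescence microscopy (ex 350/em 460 nm).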

A549 [2] = assay: Disruption of mitochondrial membrane potential in human A549 cells at 0.5 to 2 uM after 48 hrs by Rhodamine-123 staining based spectrofluorometry; type: functional
In short: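 Cells were seeded at 5×10^5 cells/mL overnight and treated with 0.5, 1 and 2 µM compound; the methods say 24 h and the results text says 48 h. Trypsinised cells were washed and stained with rhodamine-123 (2 µM in PBS) for 30 min at room temperature in the dark, washed and read by spectrofluorometer. Data are mean ± SD of three independent experiments.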

A549 [3] = assay: Induction of apoptosis in human A549 cells assessed as necrotic cells at 0.5 uM after 24 hrs by Annexin V-FITC/PI dual staining based flow cytometry (reference value: 5.2%); type: functional
MDA-MB-231 [4] = assay: Induction of apoptosis in human MDA-MB-231 cells assessed as viable cells at 0.5 uM after 24 hrs by Annexin V-FITC/PI dual staining based flow cytometry (reference value: 91%); type: functional; conditions: MDA-MB-231, 24 h, read-out: Activity
MDA-MB-231 [5] = assay: Induction of apoptosis in human MDA-MB-231 cells assessed as viable cells at 1 uM after 24 hrs by Annexin V-FITC/PI dual staining based flow cytometry (reference value: 91%); type: functional; conditions: MDA-MB-231, 24 h, read-out: Activity
A549 [6] = assay: Cell cycle arrest in human A549 cells assessed as accumulation at G2/M phase after 24 to 48 hrs by propidium iodide staining based flow cytometry; type: functional
In short: (§1)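 Cells were seeded at 1×10^6 per well and treated 24 h later with 0.5, 1 or 2 µM compound; DMSO-treated cells served as control. Methods give harvest at 48 h (floating plus trypsinised cells); the figure legend says 24 h. Cells were fixed in 70% ethanol for 30 min at 4 °C and stained with PI, Triton X-100 and RNase A for 15 min in the dark. 10000 events were counted by flow cytometry.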

A549 [7] = assay: Antimigratory activity in human A549 cells at 0.5 to 2 uM measured after 24 to 48 hrs by wound healing assay; type: functional, cell-based
In short: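 Wound-healing assay. Cells were seeded at 5×10^5 per well and grown 24 h to a confluent monolayer, then scratched once across the middle with a sterile pipette tip and washed twice with PBS. Compound was added at 0.5, 1 and 2 µM. Wound closure was photographed by phase-contrast microscopy at 0, 24 and 48 h in three or more random fields.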

A549 [8] = assay: Cell cycle arrest in human A549 cells assessed as accumulation at G2/M phase at 1 uM after 24 to 48 hrs by propidium iodide staining based flow cytometry (reference value: 22.3 to 31%); type: functional; in short: as §1
MDA-MB-231 [9] = assay: Cell cycle arrest in human MDA-MB-231 cells assessed as accumulation at S phase at 0.5 uM after 24 to 48 hrs by propidium iodide staining based flow cytometry (reference value: 4.6%); type: functional; in short: as §1
A549 (human) = assay: Induction of apoptosis in human A549 cells assessed as late apoptotic cells at 2 uM after 24 hrs by Annexin V-FITC/PI dual staining based flow cytometry (reference value: 6.2%)

O=C1c2ccccc2Nc2ccccc2N1Cc1cn(Cc2ccccc2)nn1
Activity (A549 [1]): Active | Activity (A549 [2]): 15% | Activity (A549 [3]): 2.5% | viability at 0.5 µM (MDA-MB-231 [4]): 70% | viability at 1 µM (MDA-MB-231 [5]): 73% | Activity (A549 [6]): Dose-dependent effect | inhibition (A549 [7]): Dose-dependent effect | Activity (A549 [8]): 43.6% | Activity (MDA-MB-231 [9]): 1.2% | Activity (A549 (human)): 15.6%
